According to ChEMBL document CHEMBL3867440, “Hernandezine, a Bisbenzylisoquinoline Alkaloid with Selective Inhibitory Activity against Multidrug-Resistance-Linked ATP-Binding Cassette Drug Transporter ABCB1” (J Nat Prod, 2016):

How the values were obtained:
[1] = target: Multidrug resistance-associated protein 1 (Homo sapiens, UniProt P33527); test: Inhibition of human ABCC1 transfected in HEK293 cells assessed as potentiation of etoposide-induced cytotoxicity by measuring etoposide resistance ratio at 500 nM after 72 hrs by CCK8 assay relative to parental HEK293 cells (reference value: 350); type: cell-based; conditions: hek293, 72 h, 0.5 µM
[2] = target: T1, ATP-dependent translocase ABCB1 (Homo sapiens, UniProt P08183); test: Inhibition of human ABCB1 transfected in HEK293 cells assessed as potentiation of doxorubicin-induced cytotoxicity by measuring doxorubicin resistance ratio at 500 nM after 72 hrs by CCK8 assay relative to parental HEK293 cells (reference value: 96); type: cell-based; conditions: hek293, 72 h, 0.5 µM
[3] = target: T1, ATP-dependent translocase ABCB1; test: Inhibition of ABCB1 in human NCI-ADR-RES cells assessed as potentiation of vincristine-induced cytotoxicity by measuring vincristine resistance ratio at 500 nM after 72 hrs by MTT assay relative to parental OVCAR8 cells (reference value: 435); type: cell-based; conditions: ovcar-8, 72 h, 0.5 µM
Outline: (§1)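 Cells were kept in drug-free DMEM with 10% FCS for 7 days before assay, then plated at 5000 cells/well for 24 h. Drug at various concentrations was added with a nontoxic fixed level of modulator for 72 h, and the read-out was MTT. IC50 came from fitted curves (≥3 experiments). RR = IC50 of the resistant line / IC50 of the parental line.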

[4] = target: T1, ATP-dependent translocase ABCB1; test: Inhibition of ABCB1 in human KBV1 cells assessed as potentiation of vincristine-induced cytotoxicity by measuring vincristine resistance ratio at 200 nM after 72 hrs by MTT assay relative to parental KB-3-1 cells (reference value: 356); type: cell-based; conditions: kbv1, 72 h, 0.2 µM; outline: as §1
[5] = target: T1, ATP-dependent translocase ABCB1; test: Inhibition of ABCB1 in human NCI-ADR-RES cells assessed as potentiation of doxorubicin-induced cytotoxicity by measuring doxorubicin resistance ratio at 50 nM after 72 hrs by MTT assay relative to parental OVCAR8 cells (reference value: 46); type: cell-based; conditions: ovcar-8, 72 h, 0.05 µM; outline: as §1
[6] = target: T1, ATP-dependent translocase ABCB1; test: Inhibition of ABCB1 in human KBV1 cells assessed as potentiation of vincristine-induced cytotoxicity by measuring vincristine resistance ratio at 50 nM after 72 hrs by MTT assay relative to parental KB-3-1 cells (reference value: 356); type: cell-based; conditions: kbv1, 72 h, 0.05 µM; outline: as §1
[7] = target: T1, ATP-dependent translocase ABCB1; test: Inhibition of ABCB1 in human KBV1 cells assessed as potentiation of vincristine-induced cytotoxicity by measuring vincristine resistance ratio at 500 nM after 72 hrs by MTT assay relative to parental KB-3-1 cells (reference value: 356); type: cell-based; conditions: kbv1, 72 h, 0.5 µM; outline: as §1
[8] = target: T1, ATP-dependent translocase ABCB1; test: Inhibition of ABCB1 in human KBV1 cells assessed as potentiation of doxorubicin-induced cytotoxicity by measuring doxorubicin resistance ratio at 500 nM after 72 hrs by MTT assay relative to parental KB-3-1 cells (reference value: 34); type: cell-based; conditions: kbv1, 72 h, 0.5 µM; outline: as §1
[9] = system: KB 3-1; test: Induction of apoptosis in human KB-3-1 cells assessed as necrotic cells at 1 uM after 48 hrs by Annexin V-FITC/propidium iodide staining based FACS analysis (reference value: 0.7%); type: functional
[10] = target: T1, ATP-dependent translocase ABCB1; test: Induction of Vanadate-sensitive ABCB1 (unknown origin) assessed as ATPase activity by measuring concentration required for 50% maximal stimulation by Pgp-glo assay
Outline: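 Vanadate-sensitive ABCB1 ATPase activity was measured with the Pgp-Glo system using […], across 0–1 μM test compound. Points are the mean of at least three independent experiments.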

[11] = target: T1, ATP-dependent translocase ABCB1; test: Inhibition of ABCB1 in human NCI-ADR-RES cells assessed as potentiation of vincristine-induced cytotoxicity by measuring vincristine resistance ratio at 50 nM after 72 hrs by MTT assay relative to parental OVCAR8 cells (reference value: 435); type: cell-based; conditions: ovcar-8, 72 h, 0.05 µM; outline: as §1
[12] = system: KB 3-1; test: Potentiation of colchicine-induced apoptosis in human KB-3-1 cells assessed as early apoptotic cells at 1 uM after 48 hrs by Annexin V-FITC/propidium iodide staining based FACS analysis (reference value: 30.5%); type: functional
[13] = system: KB-V1; test: Induction of apoptosis in human KBV1 cells assessed as early apoptotic cells at 1 uM after 48 hrs by Annexin V-FITC/propidium iodide staining based FACS analysis (reference value: 5.3%); type: functional
[14] = system: KB-V1; test: Induction of apoptosis in human KBV1 cells assessed as late apoptotic cells at 1 uM after 48 hrs by Annexin V-FITC/propidium iodide staining based FACS analysis (reference value: 7.6%); type: functional
[15] = target: T1, ATP-dependent translocase ABCB1; test: Inhibition of ABCB1 in human NCI-ADR-RES cells assessed as reduction of calcein efflux at 1 uM by -based FACS analysis; type: cell-based
Outline: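 Trypsinized cells were resuspended in IMDM with 5% FCS. Calcein-AM was added to 3 × 10^5 cells in 4 mL IMDM, with or without 1 μM test compound or 3 μM tariquidar. Intracellular calcein fluorescence was read immediately by flow cytometry, with the drug-sensitive parental line run in parallel.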

[16] = target: ABCB1 (P-glycoprotein) (Homo sapiens, UniProt P08183); test: Induction of Vanadate-sensitive ABCB1 (unknown origin) assessed as increase in ATPase activity up to 1 uM by Pgp-glo assay relative to control; conditions: read-out: FC
Outline: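 Vanadate-sensitive ABCB1 ATPase activity measured with the Pgp-Glo system as […], across 0–1 μM test compound. Points are means of at least three independent experiments.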

[17] = target: T1, ATP-dependent translocase ABCB1; test: Inhibition of ABCB1 in human NCI-ADR-RES cells assessed as potentiation of doxorubicin-induced cytotoxicity by measuring doxorubicin resistance ratio at 500 nM after 72 hrs by MTT assay relative to parental OVCAR8 cells (reference value: 46); type: cell-based; conditions: ovcar-8, 72 h, 0.5 µM; outline: as §1
[18] = system: KB 3-1; test: Induction of apoptosis in human KB-3-1 cells assessed as late apoptotic cells at 1 uM after 48 hrs by Annexin V-FITC/propidium iodide staining based FACS analysis (reference value: 5.8%); type: functional
[19] = target: T1, ATP-dependent translocase ABCB1; test: Inhibition of ABCB1 in human KBV1 cells assessed as potentiation of vincristine-induced cytotoxicity by measuring vincristine resistance ratio at 100 nM after 72 hrs by MTT assay relative to parental KB-3-1 cells (reference value: 356); type: cell-based; conditions: kbv1, 72 h, 0.1 µM; outline: as §1
[20] = target: T1, ATP-dependent translocase ABCB1; test: Inhibition of ABCB1 in human KBV1 cells assessed as potentiation of colchicine-induced cytotoxicity by measuring colchicine resistance ratio at 50 nM after 72 hrs by MTT assay relative to parental KB-3-1 cells (reference value: 55); type: cell-based; conditions: kbv1, 72 h, 0.05 µM; outline: as §1
[21] = target: T1, ATP-dependent translocase ABCB1; test: Inhibition of ABCB1 in human KBV1 cells assessed as potentiation of colchicine-induced cytotoxicity by measuring colchicine resistance ratio at 100 nM after 72 hrs by MTT assay relative to parental KB-3-1 cells (reference value: 55); type: cell-based; conditions: kbv1, 72 h, 0.1 µM; outline: as §1
[22] = target: T1, ATP-dependent translocase ABCB1; test: Binding affinity to Vanadate-sensitive ABCB1 (unknown origin)
[23] = system: KB 3-1; test: Potentiation of colchicine-induced apoptosis in human KB-3-1 cells assessed as necrotic cells at 1 uM after 48 hrs by Annexin V-FITC/propidium iodide staining based FACS analysis (reference value: 4.9%); type: functional
[24] = target: T1, ATP-dependent translocase ABCB1; test: Inhibition of ABCB1 in human NCI-ADR-RES cells assessed as potentiation of colchicine-induced cytotoxicity by measuring colchicine resistance ratio at 100 nM after 72 hrs by MTT assay relative to parental OVCAR8 cells (reference value: 59); type: cell-based; conditions: ovcar-8, 72 h, 0.1 µM; outline: as §1

T1 sequence (P08183 whole entry): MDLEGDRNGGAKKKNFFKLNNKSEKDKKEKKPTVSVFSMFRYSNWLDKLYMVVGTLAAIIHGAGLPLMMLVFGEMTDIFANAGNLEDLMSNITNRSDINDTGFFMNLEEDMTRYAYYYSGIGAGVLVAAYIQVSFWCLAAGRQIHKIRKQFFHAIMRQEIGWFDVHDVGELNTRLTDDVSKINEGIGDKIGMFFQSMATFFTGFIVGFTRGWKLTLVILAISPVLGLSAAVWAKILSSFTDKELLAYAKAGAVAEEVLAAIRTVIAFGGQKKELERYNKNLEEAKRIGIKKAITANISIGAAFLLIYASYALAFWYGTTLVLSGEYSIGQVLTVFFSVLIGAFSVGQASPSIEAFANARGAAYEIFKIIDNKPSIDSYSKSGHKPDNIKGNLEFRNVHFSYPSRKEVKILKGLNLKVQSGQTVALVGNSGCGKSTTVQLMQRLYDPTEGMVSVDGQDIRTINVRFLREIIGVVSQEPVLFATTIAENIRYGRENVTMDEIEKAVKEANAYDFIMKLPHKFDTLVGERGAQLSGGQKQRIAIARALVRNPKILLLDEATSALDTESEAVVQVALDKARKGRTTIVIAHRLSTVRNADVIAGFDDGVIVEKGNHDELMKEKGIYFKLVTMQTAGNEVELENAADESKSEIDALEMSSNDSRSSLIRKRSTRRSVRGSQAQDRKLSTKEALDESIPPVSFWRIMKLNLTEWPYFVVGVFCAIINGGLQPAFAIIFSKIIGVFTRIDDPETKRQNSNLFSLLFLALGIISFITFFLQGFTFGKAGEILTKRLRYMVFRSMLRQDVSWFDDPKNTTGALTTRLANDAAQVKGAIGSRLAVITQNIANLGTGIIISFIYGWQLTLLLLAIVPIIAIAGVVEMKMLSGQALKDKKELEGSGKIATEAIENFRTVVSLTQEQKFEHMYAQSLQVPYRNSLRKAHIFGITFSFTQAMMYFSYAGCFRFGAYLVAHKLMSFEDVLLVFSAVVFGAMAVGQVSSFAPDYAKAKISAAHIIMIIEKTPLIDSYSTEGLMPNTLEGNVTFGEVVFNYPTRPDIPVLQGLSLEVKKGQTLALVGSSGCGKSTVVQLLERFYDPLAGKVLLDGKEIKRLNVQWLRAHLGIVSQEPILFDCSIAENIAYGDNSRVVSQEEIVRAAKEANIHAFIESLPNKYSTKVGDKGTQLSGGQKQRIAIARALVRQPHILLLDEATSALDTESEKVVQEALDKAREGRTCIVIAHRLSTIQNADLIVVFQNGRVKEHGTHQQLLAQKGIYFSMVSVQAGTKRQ
Chain of ABCB1 (P-glycoprotein) (P08183 whole entry): as above
Chain of Multidrug resistance-associated protein 1 (P33527 whole entry): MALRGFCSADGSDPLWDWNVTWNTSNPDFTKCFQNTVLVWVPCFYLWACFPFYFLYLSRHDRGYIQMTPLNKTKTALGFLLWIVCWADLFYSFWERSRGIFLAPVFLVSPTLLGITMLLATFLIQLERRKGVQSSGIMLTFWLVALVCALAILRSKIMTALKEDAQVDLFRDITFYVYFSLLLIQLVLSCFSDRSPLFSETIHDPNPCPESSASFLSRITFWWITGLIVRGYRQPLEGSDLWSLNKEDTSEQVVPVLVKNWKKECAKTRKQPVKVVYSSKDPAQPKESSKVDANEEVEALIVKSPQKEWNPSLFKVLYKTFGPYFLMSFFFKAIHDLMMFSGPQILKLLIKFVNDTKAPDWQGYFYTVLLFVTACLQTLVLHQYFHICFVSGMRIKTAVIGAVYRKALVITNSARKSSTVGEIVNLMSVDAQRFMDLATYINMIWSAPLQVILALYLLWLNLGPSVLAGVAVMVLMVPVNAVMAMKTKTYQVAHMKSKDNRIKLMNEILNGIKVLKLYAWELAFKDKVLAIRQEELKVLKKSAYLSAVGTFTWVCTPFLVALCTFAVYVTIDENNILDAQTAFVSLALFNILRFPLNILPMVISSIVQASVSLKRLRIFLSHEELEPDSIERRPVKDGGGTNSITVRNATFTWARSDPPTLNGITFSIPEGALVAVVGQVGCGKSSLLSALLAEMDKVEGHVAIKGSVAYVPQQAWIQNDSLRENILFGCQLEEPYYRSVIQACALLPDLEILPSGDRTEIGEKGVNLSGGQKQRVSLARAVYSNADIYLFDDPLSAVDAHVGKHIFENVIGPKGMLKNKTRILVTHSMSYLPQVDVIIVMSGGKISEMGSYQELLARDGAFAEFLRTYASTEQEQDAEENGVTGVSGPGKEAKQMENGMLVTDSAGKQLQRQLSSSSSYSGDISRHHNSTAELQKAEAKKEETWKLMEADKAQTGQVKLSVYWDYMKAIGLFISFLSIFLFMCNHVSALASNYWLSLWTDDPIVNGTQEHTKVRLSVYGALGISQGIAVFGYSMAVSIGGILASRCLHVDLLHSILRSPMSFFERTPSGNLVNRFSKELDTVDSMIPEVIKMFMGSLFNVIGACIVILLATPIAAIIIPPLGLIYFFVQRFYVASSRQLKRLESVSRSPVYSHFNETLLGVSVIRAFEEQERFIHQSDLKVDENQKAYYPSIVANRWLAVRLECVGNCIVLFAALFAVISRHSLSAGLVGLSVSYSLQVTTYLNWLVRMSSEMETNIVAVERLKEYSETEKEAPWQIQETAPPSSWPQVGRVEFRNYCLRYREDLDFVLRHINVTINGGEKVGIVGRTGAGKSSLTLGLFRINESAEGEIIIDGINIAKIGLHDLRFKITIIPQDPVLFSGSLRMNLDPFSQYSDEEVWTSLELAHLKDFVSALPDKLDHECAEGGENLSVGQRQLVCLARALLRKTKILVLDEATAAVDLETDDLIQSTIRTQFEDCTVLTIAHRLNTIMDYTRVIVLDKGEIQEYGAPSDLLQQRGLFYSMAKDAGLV

Question: With `COc1ccc2cc1Oc1ccc(cc1)C[C@H]1c3cc(c(OC)cc3CCN1C)Oc1c(OC)c(OC)c(OC)c3c1[C@H](C2)N(C)CC3` [HERNANDEZINE] as the compound, how does the Ratio [1] read?
Answer: 547

Question: And the Ratio [2]?
Answer: 7

Question: What about the Ratio [3] of the same compound?
Answer: 19

Question: And the Ratio [4]?
Answer: 34

Question: And the Ratio [5]?
Answer: 26

Question: And the Ratio [6]?
Answer: 325

Question: What about the Ratio [7] of the same compound?
Answer: 3

Question: And the Ratio [8]?
Answer: 1

Question: And the Activity [9]?
Answer: 0.2%

Question: And the Activity ([10]; human)?
Answer: Dose-dependent effect

Question: What about the EC50 ([10]; read-out: Activity) of the same compound?
Answer: 0.02 µM

Question: What about the Ratio [11] of the same compound?
Answer: 505

Question: What about the Activity [12] of the same compound?
Answer: 31.1%

Question: What about the Activity [13] of the same compound?
Answer: 4.7%

Question: What about the Activity [14] of the same compound?
Answer: 6.7%

Question: What about the “inhibition (INH)” value [15] of the same compound?
Answer: Active

Question: And the fold induction [16]?
Answer: 7

Question: And the Ratio [17]?
Answer: 2

Question: And the Activity [18]?
Answer: 4.4%

Question: What about the Ratio [19] of the same compound?
Answer: 169

Question: What about the Ratio [20] of the same compound?
Answer: 31

Question: And the Ratio [21]?
Answer: 21

Question: And the Ki [22]?
Answer: 0.02 µM

Question: And the Activity [23]?
Answer: 5.1%

Question: And the Ratio [24]?
Answer: 23
